Reference: ChEMBL document CHEMBL1147450, “N2-benzyl-N1-(1-(1-naphthyl)ethyl)-3-phenylpropane-1,2-diamines and conformationally restrained indole analogues: development of calindol as a new calcimimetic acting at the calcium sensing receptor” (Bioorg Med Chem Lett, 2004)

target: T1, Extracellular calcium-sensing receptor (Homo sapiens, UniProt P41180); test: Ability to stimulate [3H]inositol phosphates accumulation in HEK293 cells expressing the human calcium sensing receptor (CaSR) at 2 mM [Ca2+]; assay type: functional, cell-based
T1 sequence (P41180 whole entry): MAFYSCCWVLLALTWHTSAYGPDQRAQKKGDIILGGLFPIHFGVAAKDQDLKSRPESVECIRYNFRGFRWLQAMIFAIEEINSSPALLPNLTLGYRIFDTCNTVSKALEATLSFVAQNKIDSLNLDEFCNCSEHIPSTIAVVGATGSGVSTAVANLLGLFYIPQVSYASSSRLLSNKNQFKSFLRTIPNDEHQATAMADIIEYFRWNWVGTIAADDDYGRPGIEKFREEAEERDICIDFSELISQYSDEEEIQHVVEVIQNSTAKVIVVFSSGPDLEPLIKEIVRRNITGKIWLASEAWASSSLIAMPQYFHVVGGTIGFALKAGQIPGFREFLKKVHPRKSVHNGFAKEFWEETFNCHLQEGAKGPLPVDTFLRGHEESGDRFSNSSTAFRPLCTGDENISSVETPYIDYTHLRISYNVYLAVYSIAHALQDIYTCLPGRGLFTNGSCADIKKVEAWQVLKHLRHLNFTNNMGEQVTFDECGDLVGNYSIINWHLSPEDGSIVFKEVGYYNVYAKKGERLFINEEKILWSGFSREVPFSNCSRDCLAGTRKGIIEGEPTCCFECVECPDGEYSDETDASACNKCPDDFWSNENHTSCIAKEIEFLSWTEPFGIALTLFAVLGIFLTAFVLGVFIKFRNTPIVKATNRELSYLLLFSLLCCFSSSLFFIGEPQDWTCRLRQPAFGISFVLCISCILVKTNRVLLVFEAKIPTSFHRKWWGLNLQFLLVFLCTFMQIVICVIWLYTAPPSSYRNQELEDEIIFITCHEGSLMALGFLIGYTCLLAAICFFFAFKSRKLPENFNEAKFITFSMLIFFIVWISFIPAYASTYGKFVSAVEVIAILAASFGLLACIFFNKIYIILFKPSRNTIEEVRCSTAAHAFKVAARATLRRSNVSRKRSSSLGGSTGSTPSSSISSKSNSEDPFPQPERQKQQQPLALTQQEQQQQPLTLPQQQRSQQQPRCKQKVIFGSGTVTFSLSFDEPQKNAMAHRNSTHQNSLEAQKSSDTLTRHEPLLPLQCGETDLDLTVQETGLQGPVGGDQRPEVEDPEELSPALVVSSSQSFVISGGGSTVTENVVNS
How it was run: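 HEK293 cells transiently expressing human CaSR, prelabelled with myo-[3H]inositol. Increasing drug concentrations were applied in the presence of 2 mM extracellular Ca2+. [3H]IP accumulation is expressed as % of the 10 mM Ca2+ response, and EC50 and maximal stimulation come from the dose-response curve. Three to five independent experiments in triplicate.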

| EC50 [nM] | SMILES |
| --- | --- |
| 310 | C[C@@H](NCc1cc2ccccc2[nH]1)c1cccc2ccccc12 |

target: T2, Extracellular calcium-sensing receptor (Rattus norvegicus) (UniProt P48442); test: Maximal stimulation of [3H]-inositol phosphates production in CHO cells expressing rat Calcium sensing receptor (CaSR) at 10 mM [Ca2+]; assay type: functional, cell-based
T2 sequence (whole entry): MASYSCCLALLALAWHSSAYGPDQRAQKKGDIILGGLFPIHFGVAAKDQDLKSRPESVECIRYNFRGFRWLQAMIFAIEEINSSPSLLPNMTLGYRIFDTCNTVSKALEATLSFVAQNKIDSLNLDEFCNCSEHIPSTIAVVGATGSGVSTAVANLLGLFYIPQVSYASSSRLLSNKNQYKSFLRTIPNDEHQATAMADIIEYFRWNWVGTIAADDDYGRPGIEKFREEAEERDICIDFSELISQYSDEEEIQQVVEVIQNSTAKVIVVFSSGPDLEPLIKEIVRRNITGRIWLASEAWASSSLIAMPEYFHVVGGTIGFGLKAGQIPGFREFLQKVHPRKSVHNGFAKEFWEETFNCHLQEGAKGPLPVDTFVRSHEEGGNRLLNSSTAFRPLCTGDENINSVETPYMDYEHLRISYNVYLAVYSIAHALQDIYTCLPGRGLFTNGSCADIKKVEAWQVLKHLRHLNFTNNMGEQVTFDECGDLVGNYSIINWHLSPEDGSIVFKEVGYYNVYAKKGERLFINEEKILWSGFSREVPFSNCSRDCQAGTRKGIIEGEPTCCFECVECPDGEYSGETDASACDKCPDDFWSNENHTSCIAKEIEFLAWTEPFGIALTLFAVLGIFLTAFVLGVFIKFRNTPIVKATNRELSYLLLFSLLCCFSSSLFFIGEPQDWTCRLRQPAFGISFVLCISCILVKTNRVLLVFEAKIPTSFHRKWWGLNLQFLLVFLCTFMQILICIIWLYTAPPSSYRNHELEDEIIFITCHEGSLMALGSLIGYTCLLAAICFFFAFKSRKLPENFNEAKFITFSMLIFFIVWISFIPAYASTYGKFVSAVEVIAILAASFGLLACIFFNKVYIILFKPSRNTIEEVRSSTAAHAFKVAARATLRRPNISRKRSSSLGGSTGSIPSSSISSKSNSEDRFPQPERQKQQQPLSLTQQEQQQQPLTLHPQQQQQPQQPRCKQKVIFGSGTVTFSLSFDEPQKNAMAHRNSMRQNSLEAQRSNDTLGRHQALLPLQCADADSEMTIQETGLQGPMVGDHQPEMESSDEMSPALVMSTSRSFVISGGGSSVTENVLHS
How it was run: (§1)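 CHO cells stably transfected with rat brain CaSR, grown in basal Ham's F-12 (0.3 mM Ca2+, 0.6 mM Mg2+), prelabelled overnight with 0.5 µCi/mL myo-[3H]inositol. Drugs were made as 10 mM ethanol stocks, diluted in basal medium, and incubated at 37 °C with 2 mM extracellular Ca2+. Read-out is [3H]IP accumulation as % of the 10 mM Ca2+ maximal response. Two to five independent experiments in triplicate, mean ± SEM.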

| Accumulation [%] | SMILES |
| --- | --- |
| 32 | C[C@H](NCc1cc2ccccc2[nH]1)c1cccc2ccccc12 |
| 74 | COc1ccc(CNC(CNC(C)c2cccc3ccccc23)Cc2ccccc2)cc1OC (centres undefined) |
| 117 | C[C@@H](NCc1cc2ccccc2[nH]1)c1cccc2ccccc12 |
| 80 | CC(NCC(Cc1ccccc1)NCc1ccccc1)c1cccc2ccccc12 (centres undefined) |
| 98 | CC(NCC(Cc1ccccc1)NCc1ccccc1Cl)c1cccc2ccccc12 (centres undefined) |
| 79 | CC(NCc1cc2ccccc2n1C)c1cccc2ccccc12 (centres undefined) |
| 95 | CC(NCC(Cc1ccccc1)NCc1ccc(F)cc1)c1cccc2ccccc12 (centres undefined) |
| 2 | CC(NC(=O)c1cc2ccccc2[nH]1)c1cccc2ccccc12 (centres undefined) |
| 34 | COc1cc2cc(CNC(C)c3cccc4ccccc34)[nH]c2cc1OC (centres undefined) |
| 55 | COc1ccc2[nH]c(CNC(C)c3cccc4ccccc34)cc2c1 (centres undefined) |
| 87 | CC(NCc1cc2cc(F)ccc2[nH]1)c1cccc2ccccc12 (centres undefined) |
| 54 | COc1ccc(S(=O)(=O)n2c(CNC(C)c3cccc4ccccc34)cc3ccccc32)cc1OC (centres undefined) |
| 78 | CC(NCC(Cc1ccccc1)NCc1cccc(Cl)c1)c1cccc2ccccc12 (centres undefined) |
| 60 | CC(NCc1cc2cc(Cl)ccc2[nH]1)c1cccc2ccccc12 (centres undefined) |
| 103 | CC(NCc1cc2ccccc2[nH]1)c1cccc2ccccc12 (racemic) |
| 80 | COc1ccc(CNC(CNC(C)c2cccc3ccccc23)Cc2ccccc2)cc1 (centres undefined) |

target: T3, Extracellular calcium-sensing receptor (Rattus norvegicus, UniProt P48442); test: Ability to stimulate [3H]inositol phosphates accumulation in CHO cells expressing rat Calcium sensing receptor (CaSR) at 2 mM [Ca2+]; assay type: functional, cell-based; how it was run: as §1
T3 sequence (P48442 whole entry): T2 sequence (whole entry)

| EC50 [nM] | SMILES |
| --- | --- |
| 1000 | C[C@@H](NCc1cc2ccccc2[nH]1)c1cccc2ccccc12 |
| 1300 | CC(NCc1cc2ccccc2[nH]1)c1cccc2ccccc12 (racemic) |
